Laboratory results: ChEMBL document CHEMBL5143652, “Quinazolinones as allosteric fourth-generation EGFR inhibitors for the treatment of NSCLC” (Bioorg Med Chem Lett, 2022)
Activity calls are given as the source filed them. The rule behind the calls is not given here.

How the values were obtained:
BaF3 [1] = experiment: Antiproliferative activity against mouse BaF3 cells harboring EGFR L858R/T790M double mutant assessed as inhibition of cell growth; assay type: functional, cell-based
In short: (§1)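 Ba/F3 proliferation assay with the compound alone (single-agent readout, no cetuximab). Cellular IC50 is reported in μM.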

BaF3 [2] = experiment: Antiproliferative activity against mouse BaF3 cells harboring EGFR L858R/T790M double mutant assessed as inhibition of cell growth in presence of cetuximab; assay type: functional, cell-based
In short: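 Ba/F3 proliferation assay, second readout: cells co-treated with cetuximab to prevent EGFR dimer formation. Cellular IC50 is reported in μM.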

BaF3 [3] = experiment: Antiproliferative activity against mouse BaF3 cells harboring EGFR L858R/T790M/C797S triple mutant assessed as inhibition of cell growth; assay type: functional, cell-based; in short: as §1
[4] = target: Epidermal growth factor receptor (Homo sapiens, UniProt P00533, L858R/T790M); experiment: biochemical
Sequence of Epidermal growth factor receptor (P00533 25-1210 T790M/L858R limits assumed): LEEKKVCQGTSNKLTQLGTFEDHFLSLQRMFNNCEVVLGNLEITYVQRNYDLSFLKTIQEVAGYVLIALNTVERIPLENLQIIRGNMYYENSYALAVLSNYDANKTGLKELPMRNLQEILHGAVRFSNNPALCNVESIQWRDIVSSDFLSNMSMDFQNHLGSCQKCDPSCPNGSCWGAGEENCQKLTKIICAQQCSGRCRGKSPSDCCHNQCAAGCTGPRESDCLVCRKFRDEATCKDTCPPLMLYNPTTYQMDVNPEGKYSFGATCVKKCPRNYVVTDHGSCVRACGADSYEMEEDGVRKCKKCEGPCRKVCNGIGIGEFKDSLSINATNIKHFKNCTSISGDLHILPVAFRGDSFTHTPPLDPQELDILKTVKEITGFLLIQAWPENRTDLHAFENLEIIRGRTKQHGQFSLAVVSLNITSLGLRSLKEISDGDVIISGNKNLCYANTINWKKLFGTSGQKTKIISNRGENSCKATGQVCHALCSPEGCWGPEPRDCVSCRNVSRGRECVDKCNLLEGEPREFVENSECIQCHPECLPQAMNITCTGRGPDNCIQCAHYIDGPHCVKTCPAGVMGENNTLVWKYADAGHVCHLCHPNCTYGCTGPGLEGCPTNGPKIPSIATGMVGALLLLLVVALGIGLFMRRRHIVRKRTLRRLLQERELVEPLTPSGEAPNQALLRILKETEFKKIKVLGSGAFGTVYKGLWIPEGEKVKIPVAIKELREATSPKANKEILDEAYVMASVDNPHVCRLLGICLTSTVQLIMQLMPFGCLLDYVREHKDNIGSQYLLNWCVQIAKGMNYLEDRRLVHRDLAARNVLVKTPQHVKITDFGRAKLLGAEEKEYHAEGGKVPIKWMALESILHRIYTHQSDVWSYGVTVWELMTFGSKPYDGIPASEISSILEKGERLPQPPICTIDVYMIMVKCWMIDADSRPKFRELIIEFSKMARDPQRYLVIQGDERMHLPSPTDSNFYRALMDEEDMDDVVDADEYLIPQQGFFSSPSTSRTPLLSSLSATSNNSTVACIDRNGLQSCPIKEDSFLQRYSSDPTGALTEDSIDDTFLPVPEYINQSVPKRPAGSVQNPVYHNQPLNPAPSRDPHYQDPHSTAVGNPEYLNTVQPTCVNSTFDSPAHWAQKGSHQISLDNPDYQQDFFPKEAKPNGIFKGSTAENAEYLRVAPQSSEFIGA

[5] = Clearance in rat at 1 mg/kg, iv; assay type: ADME, organism-based; conditions: in vivo
[6] = Half life in rat at 1 mg/kg, iv; assay type: ADME, organism-based; conditions: in vivo
[7] = Oral bioavailability in rat at 10 mg/kg; assay type: ADME, organism-based; conditions: in vivo
NCI-H1975 [8] = experiment: Antitumor activity against human NCI-H1975 cells harboring EGFR L858R/T790M mutant xenografted in rat assessed as tumor growth inhibition at 25 mg/kg, po administered once daily for 20 days and measured on 35 day; assay type: functional, organism-based
NCI-H1975 [9] = experiment: Antitumor activity against human NCI-H1975 cells harboring EGFR L858R/T790M mutant xenografted in rat assessed as tumor growth inhibition at 50 mg/kg, po administered once daily for 20 days and measured on 35 day; assay type: functional, organism-based
NCI-H1975 [10] = experiment: Antitumor activity against human NCI-H1975 cells harboring EGFR L858R/T790M mutant xenografted in rat assessed as slower regrowth of tumor at 50 mg/kg, po administered once daily for 20 days and measured on 35 day; assay type: functional, organism-based
NCI-H1975 [11] = experiment: Antitumor activity against human NCI-H1975 cells harboring EGFR L858R/T790M mutant xenografted in rat assessed as slower regrowth of tumor at 50 mg/kg, po administered once daily for 20 days and measured on 35 day
[12] = Volume of distribution at steady state in mouse at 3 mg/kg, iv or 20 mg/kg, po; assay type: ADME, organism-based; conditions: in vivo, read-out: Vdss
[13] = Clearance in mouse at 3 mg/kg, iv; assay type: ADME, organism-based; conditions: in vivo
[14] = Half life in mouse at 3 mg/kg, iv; assay type: ADME, organism-based; conditions: in vivo
[15] = Oral bioavailability in mouse at 20 mg/kg; assay type: ADME, organism-based; conditions: in vivo
[16] = AUC (0 to 8 hrs) in mouse at 3 mg/kg, iv or 20 mg/kg, po; assay type: ADME, organism-based; set-up: dose 3 mg/kg, route iv; conditions: in vivo

CN1CCC(c2ccc(-c3ccc4ncn(C(C(=O)Nc5nccs5)c5ccccc5)c(=O)c4n3)cc2)CC1 (configuration not stated)
IC50 (BaF3 [1]): 1.71 µM
IC50 (BaF3 [2]): 0.016 µM
IC50 (BaF3 [3]): 0.09 µM

CN1CCC(c2ccc(-c3ccc4c(c3)CCN(C(C(=O)Nc3nccs3)c3cccc(F)c3)C4=O)cc2)CC1 (configuration not stated)
IC50 (BaF3 [1]): 1.99 µM
IC50 [4]: 0.0022 µM

CN1CCC(c2ccc(-c3ccc4ncn(C(C(=O)Nc5nccs5)c5ccccc5)c(=O)c4c3F)cc2)CC1 (configuration not stated)
clearance [5]: 30 mL/min/kg
t1/2 [6]: 3.5 h
F [7]: 24%
Activity (NCI-H1975 [8]): Active
Activity (NCI-H1975 [9]): Active
Activity (NCI-H1975 [10]): Active
Activity (NCI-H1975 [11]): Active

CN1CCN(c2ccc(-c3ccc4ccn(C(C(=O)Nc5nccs5)c5ccccc5)c(=O)c4c3)cc2)CC1 (configuration not stated)
IC50 (BaF3 [1]): 1.85 µM

CN1CCC(c2ccc(-c3ccc4c(=O)n(C(C(=O)Nc5nccs5)c5ccccc5)ccc4c3)cc2)CC1 (configuration not stated)
IC50 (BaF3 [1]): 1.28 µM
IC50 (BaF3 [2]): 0.024 µM
IC50 (BaF3 [3]): 0.5 µM
IC50 [4]: 0.0012 µM

CN1CCN(c2ccc(-c3ccc4c(c3)C(=O)N(C(C(=O)Nc3nccs3)c3cccc(F)c3)C4)cc2)CC1 (configuration not stated)
IC50 (BaF3 [1]): 1.99 µM
IC50 [4]: 0.0018 µM

CN1CCN(c2ccc(-c3ccc4cnn(C(C(=O)Nc5nccs5)c5ccccc5)c(=O)c4c3)cc2)CC1 (configuration not stated)
IC50 (BaF3 [1]): 2.16 µM
IC50 (BaF3 [2]): 0.38 µM
IC50 [4]: 0.0103 µM

CN1CCN(c2ccc(-c3ccc4c(c3)C(=O)N(C(C(=O)Nc3nccs3)c3cccc(F)c3)CC4)cc2)CC1 (configuration not stated)
IC50 (BaF3 [1]): 1.6 µM
IC50 (BaF3 [2]): 0.126 µM
IC50 [4]: 0.0068 µM

CN1CCC(c2ccc(-c3ccc4c(c3)C(=O)N(C(C(=O)Nc3nccs3)c3cccc(F)c3)C4)cc2)CC1 (configuration not stated)
Vd [12]: 2.4 L/kg
IC50 (BaF3 [1]): 1.07 µM
IC50 (BaF3 [2]): 0.02 µM
clearance [13]: 13.9 mL/min/kg
half-life [14]: 3.1 h
F [15]: 4%
AUC(0-t) [16]: 1000 ng·h/mL
IC50 (BaF3 [3]): 0.152 µM
IC50 [4]: 0.0002 µM

CN1CCC(c2ccc(-c3ccc4ccn(C(C(=O)Nc5nccs5)c5ccccc5)c(=O)c4c3)cc2)CC1 (configuration not stated)
IC50 (BaF3 [1]): 1.5 µM
IC50 (BaF3 [2]): 0.07 µM
IC50 (BaF3 [3]): 0.38 µM
IC50 [4]: 0.0018 µM

CN1CCN(c2ccc(-c3ccc4c(c3)C(=O)N(C(C(=O)Nc3nccs3)c3cc(F)ccc3O)C4)cc2)CC1 (configuration not stated)
Vd [12]: 1.8 L/kg
IC50 (BaF3 [1]): 0.49 µM
IC50 (BaF3 [2]): 0.006 µM
clearance [13]: 10.3 mL/min/kg
half-life [14]: 2.8 h
F [15]: 2%
AUC(0-t) [16]: 1350 ng·h/mL
IC50 [4]: 0.0003 µM

CN1CCC(c2ccc(-c3ccc4c(=O)n(C(C(=O)Nc5nccs5)c5ccccc5)ncc4c3)cc2)CC1 (configuration not stated)
IC50 (BaF3 [1]): 1.24 µM
IC50 (BaF3 [3]): 0.99 µM
IC50 [4]: 0.0097 µM

CN1CCN(c2ccc(-c3ccc4c(=O)n(C(C(=O)Nc5nccs5)c5ccccc5)cnc4c3)cc2)CC1 (configuration not stated)
IC50 (BaF3 [1]): 2 µM
IC50 (BaF3 [2]): 0.375 µM
IC50 [4]: 0.0031 µM

O=C(Nc1nccs1)C(c1cc(F)ccc1O)N1Cc2ccc(-c3ccc(N4CCNCC4)cc3)cc2C1=O (configuration not stated)
Vd [12]: 0.6 L/kg
IC50 (BaF3 [1]): 0.61 µM
IC50 (BaF3 [2]): 0.021 µM
clearance [13]: 5 mL/min/kg
half-life [14]: 3 h
AUC(0-t) [16]: 2520 ng·h/mL

CN1CCC(c2ccc(-c3cnc4ncn(C(C(=O)Nc5nccs5)c5ccccc5)c(=O)c4c3)cc2)CC1 (configuration not stated)
IC50 (BaF3 [1]): 1.14 µM
IC50 (BaF3 [2]): 0.023 µM
IC50 (BaF3 [3]): 0.31 µM
IC50 [4]: 0.0019 µM

CN1CCN(c2ccc(-c3ccc4c(=O)n(C(C(=O)Nc5nccs5)c5ccccc5)ccc4c3)cc2)CC1 (configuration not stated)
IC50 (BaF3 [1]): 1.27 µM
IC50 (BaF3 [2]): 0.062 µM
IC50 [4]: 0.0034 µM

CN1CCC(c2ccc(-c3cc(F)c4ncn(C(C(=O)Nc5nccs5)c5ccccc5)c(=O)c4c3)cc2)CC1 (configuration not stated)
IC50 (BaF3 [1]): 0.81 µM
IC50 (BaF3 [2]): 0.01 µM
IC50 (BaF3 [3]): 0.15 µM

CN1CCN(c2ccc(-c3ccc4c(c3)C(=O)N(C(C(=O)Nc3nccs3)c3ccccc3)C4)cc2)CC1 (configuration not stated)
IC50 (BaF3 [1]): 2.56 µM
IC50 (BaF3 [2]): 0.043 µM
IC50 [4]: 0.0009 µM

CN1CCC(c2ccc(-c3ccc4c(=O)n(C(C(=O)Nc5nccs5)c5ccccc5)cnc4c3)cc2)CC1 (configuration not stated)
IC50 (BaF3 [1]): 2.43 µM
IC50 (BaF3 [2]): 0.225 µM
IC50 (BaF3 [3]): 0.9 µM
IC50 [4]: 0.0058 µM

CN1CCC(c2ccc(-c3cc4c(=O)n(C(C(=O)Nc5nccs5)c5ccccc5)cnc4cc3F)cc2)CC1 (configuration not stated)
IC50 (BaF3 [1]): 3 µM
IC50 (BaF3 [2]): 0.073 µM
IC50 (BaF3 [3]): 0.28 µM
IC50 [4]: 0.0014 µM

CN1CCC(c2ccc(-c3ccc4cnn(C(C(=O)Nc5nccs5)c5ccccc5)c(=O)c4c3)cc2)CC1 (configuration not stated)
IC50 (BaF3 [1]): 1.54 µM
IC50 (BaF3 [2]): 0.207 µM
IC50 (BaF3 [3]): 0.44 µM

CN1CCC(c2ccc(-c3ccc4c(c3)C(=O)N(C(C(=O)Nc3nccs3)c3cccc(F)c3)CC4)cc2)CC1 (configuration not stated)
IC50 (BaF3 [1]): 1.47 µM
IC50 (BaF3 [2]): 0.099 µM
IC50 [4]: 0.0032 µM

CN1CCC(c2ccc(-c3ccc4ncn(C(C(=O)Nc5nccs5)c5ccccc5)c(=O)c4c3)cc2)CC1 (configuration not stated)
IC50 (BaF3 [1]): 0.78 µM
IC50 (BaF3 [3]): 0.05 µM

CN1CCN(c2ccc(-c3ccc4c(=O)n(C(C(=O)Nc5nccs5)c5ccccc5)ncc4c3)cc2)CC1 (configuration not stated)
IC50 (BaF3 [1]): 3.46 µM
IC50 (BaF3 [2]): 1.67 µM

O=C(Nc1nccs1)C(c1cc(F)ccc1O)N1Cc2ccccc2C1=O (configuration not stated)
IC50 (BaF3 [1]): > 10 µM
IC50 (BaF3 [2]): 0.221 µM

CN1CCN(c2ccc(-c3ccc4ncn(C(C(=O)Nc5nccs5)c5ccccc5)c(=O)c4c3)cc2)CC1 (configuration not stated)
IC50 (BaF3 [1]): 2.32 µM
IC50 (BaF3 [2]): 0.021 µM
IC50 [4]: 0.0009 µM

CN1CCC(c2ccc(-c3ccc4c(c3)C(=O)N(C(C(=O)Nc3nccs3)c3cc(F)ccc3O)C4)cc2)CC1 (configuration not stated)
Vd [12]: 2.5 L/kg
IC50 (BaF3 [1]): 0.05 µM
IC50 (BaF3 [2]): 0.006 µM
clearance [13]: 15.7 mL/min/kg
half-life [14]: 2.3 h
F [15]: 15%
AUC(0-t) [16]: 2400 ng·h/mL
IC50 [4]: 0.0001 µM
